Assay results of several laboratories.
Lines come from different studies, so protocols differ.
Observed: cell growth or viability

| SMILES | cell line | method | time | IC50 |
| --- | --- | --- | --- | --- |
| CC(C)c1cccc(C(C)C)c1-n1c(Cl)c(Cl)n(-c2c(C(C)C)cccc2C(C)C)c1=[Se] | HCT-15 | MTT | 72 h | 14.2 µM |
| CC(=O)O[C@@]12CO[C@@H]1C[C@H](O)[C@@]1(C)C(=O)[C@H](O)C3=C(C)[C@@H](OC(=O)[C@H](O)[C@@H](NC(=O)OC(C)(C)C)c4ccccc4)C[C@@](O)([C@@H](OC(=O)c4ccccc4)[C@H]21)C3(C)C | 4T1 | CCK-8 | 72 h | 0.118 µM |
| Nc1nc(Nc2ccccc2)nc2c1ncn2[C@@H]1O[C@H](CO)[C@@H](O)[C@H]1O | CAL-27 |  | 72 h | > 20 µM |
| CCCCOc1cccc(-c2cnc3c(n2)CCCC3)c1 | MCF-10A |  | 48 h | > 50 µM |
| C[C@H]1[C@@H](O)O[C@@H]2O[C@@]3(C)CC[C@H]4[C@H](C)CC[C@@H]1[C@@]24OO3 | MCF-10A | CCK-8 | 48 h | 44.4 µM |
| CCN1CCN(Cc2ccc(Nc3ncc(F)c(-c4cc(F)c5nc(C)n(C(C)C)c5c4)n3)nc2)CC1 | 4T1 | CCK-8 |  | > 2 µM |
| CC(C)c1ccccc1S(=O)(=O)c1cc(N)c2ncccc2c1[N+](=O)[O-] | CAL-27 |  | 72 h | > 20 µM |
| O=C(c1cc(Cl)c(Cl)[nH]1)c1c(O)ccc(C(c2csc(-c3ccccc3O)n2)c2ccc(O)c(C(=O)c3cc(Cl)c(Cl)[nH]3)c2O)c1O | MDCK | MTT | 72 h | 67 µg/mL |
| c1ccc(-c2cnc3c(n2)CCCC3)cc1 | MCF-10A |  | 48 h | > 50 µM |
| COc1ccc2c(c1OC)C(=O)O[C@@H]2[C@H]1c2c(cc3c(c2OC)OCO3)CCN1C | CAL-27 |  | 72 h | 17 µM |
| O=C(NC(=S)NCc1ccc(CNC(=S)NC(=O)c2ccc3ccccc3c2)cc1)c1ccc2ccccc2c1 | MCF-10A |  | 48 h | 91.4 µM |
| CC(=O)CC(c1ccccc1)c1c(O)c2ccccc2oc1=O (centres unmarked) | CAL-27 |  | 72 h | > 20 µM |
| COc1cc(C2Oc3cc([C@H]4Oc5cc(O)cc(O)c5C(=O)[C@@H]4O)ccc3OC2CO)ccc1O (some centres unmarked) | SNU-423 | CCK-8 | 72 h | 18.8 µM |
| O=C1CCCCC1C1C2C=CC=CC1/C(=C/c1ccccc1)C2 (centres unmarked) | K562 | flow cytometry |  | 0.059 µM |
| C=C1CC[C@@H]2[C@](C)(CO)[C@H](O)CC[C@@]2(C)[C@@H]1C/C=C1/C(=O)OC[C@H]1O | VCaP | CCK-8 | 72 h | 20.4 µM |
| COc1ccc(-c2cnc3c(n2)CCCC3)cc1Cl | MCF-10A |  | 48 h | 35.7 µM |

| SMILES | cell line | method | time | IC50 |
| --- | --- | --- | --- | --- |
| CC(C)C[C@H](NC(=O)[C@H](Cc1ccccc1)NC(=O)c1cnccn1)B(O)O | P31-FUJ | ATP luminescence |  | 0.0051 µM |
| C=CC1=C(C(=O)O)N2C(=O)[C@@H](NC(=O)/C(=N\OCC(=O)O)c3csc(N)n3)[C@H]2SC1 | VCaP | CCK-8 | 72 h | > 30 µM |
| O=C(Nc1nnnn1C1CCCCC1)c1ccc2ccccc2c1 | MCF-10A |  | 48 h | 81 µM |
| NCCc1ccc(O)c(O)c1 | CAL-27 |  | 72 h | > 20 µM |
| COc1cc(OC)c(/C=C/S(=O)(=O)Nc2ccc(OC)c(N)c2)c(OC)c1 | N417 | trypan blue | 96 h | 0.004 µM |
| S=C(NN=Cc1ccc(Cl)s1)Nc1ccccc1 | CRFK |  |  | 10.1 µM |
| N#Cc1ccc(COC[C@H]2O[C@@H](n3c(NCc4ccc(Cl)c(Cl)c4)nc4c(N)ncnc43)[C@H](O)[C@@H]2O)cc1 | CAL-27 |  | 72 h | > 20 µM |
| c1ccc(-c2cccc(-c3cnc4c(n3)CCCC4)c2)cc1 | MCF-10A |  | 48 h | > 50 µM |
| Clc1ccc(N2CCN(Cc3c[nH]c4ncccc34)CC2)cc1 | CAL-27 |  | 72 h | > 20 µM |
| CCCCCc1ccc(-c2cnc3c(n2)CCCC3)cc1 | MCF-10A |  | 48 h | > 50 µM |
| O=C(C=C[c-]1cccc1)c1sccc1Br.[Fe+2].c1cc[cH-]c1 | 4T1 | MTT | 72 h | 32.9 µM |
| CCN(CC)CCNC(=O)COc1ccc(OC)cc1 | CAL-27 |  | 72 h | > 20 µM |
| COc1ccc(-c2cnc3c(n2)CCCC3)nc1 | MCF-10A |  | 48 h | > 50 µM |
| COc1cc(Nc2nccc(-c3cnn4nc(OC)ccc34)n2)cc(C(F)(F)F)c1 | SCLC-21H | ATP luminescence |  | 0.36 µM |
| CN(C)c1ccc2cc(C(=O)N[C@@H](CCCNC(=N)CCl)C(=O)NCc3ccccc3)ccc2c1 | 4T1 |  | 48 h | 11.9 µM |
| CC(C)c1cc(-c2n[nH]c(=O)n2-c2ccc3c(ccn3C)c2)c(O)cc1O | MDA-MB-415 | imaging | 24 h | 0.024 µM |
